# Compound activity: PubChem, several laboratories
# Rows were chosen to be rich in hits. Some 2.9% of all compounds tested hit in one or more screens of this group.
# MEKK2 mut-MEK5: signal of MEK5 binding to mutant human MEKK2 PB1 domain. bead flow cytometry, Alexa488-MEK5 binding to MEKK2 mutant. percent response, % at 10 µM. actives 0.35% (n = 290,000). AID 1530; in the data active = percent response above about 24%, passing the limit was not always enough
# MEKK2wt PB1 HTS: raises or lowers MEK5 binding to wildtype human MEKK2 PB1 domain | bead flow cytometry, Alexa488-MEK5 binding to MEKK2 WT; actives lie on both sides | Q9Y2U5 | binding response (% of control), % at 10 µM | AID 1531 | actives 1.1% (n = 290,000); in the data active = binding response below about 67% or above about 130%
# MEKK3 PB1 HTS: MEKK3-MEK5 PB1 interaction, increase or decrease; Q99759; bead-based flow cytometry, Alexa488-MEK5 binding to MEKK3; actives lie on both sides; 0 = blocked by unlabeled MEK5, 100 = vehicle; binding response (% of control), % at 10 µM; actives 1.4% (n = 290,000);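 active = binding response more than 3 SD above or below the average of its plate-row segment, actives on both sides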;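 note: Alexa488 bead fluorescence after subtracting the streptavidin-only scavenger bead signal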
# Apaf1 inhib: human Apaf-1 inhibition; O14727; reconstituted apoptosome caspase-3 activity, DEVD-Rh110 fluorescence; inhibition, % at 20 µM; actives 0.71% (n = 330,000); active = inhibition of at least 40% at 20 µM;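 note: plate controls were DMSO wells for no effect and DEVD-CHO caspase inhibitor wells for full effect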
#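 System: Apoptosome proteins | Medium: Hepes pH 7.5 with detergent and BSA | Also added: Cytochrome c trigger plus (Z-DEVD)2-Rh110 caspase-3 substrate | Incubation: 30 min compound preincubation, 50 min activation, room temperature | Detection: Rhodamine 110 fluorescence at Ex 480/Em 540 nm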
# UBC13 inh: blocks human UBC13 polyubiquitin chain formation. P61088. TR-FRET. inhibition, % at 20 µM. actives 0.47% (n = 330,000). AID 485273; in the data active = inhibition above about 45%, passing the limit was not always enough
# Casp3 UBC13 ctr: counter-screen for UBC13 inhibitors: human caspase-3 inhibition; shares compounds with UBC13 inh; Recombinant caspase-3, Caspase-Glo 3/7 luminescence, 60 min; inhibition, % at 20 µM; actives 4% (n = 1,400);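 active = mean inhibition across replicates above about 26%, limit read from the data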;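 note: plate controls were DMSO with caspase-3 for no effect and DMSO wells lacking enzyme for full effect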
# UBC13 confirm: confirmation of human UBC13 polyubiquitin inhibitors; shares compounds with UBC13 inh; UBC13 polyubiquitination, TR-FRET, biochemical; inhibition, % at 10 µM; actives 68% (n = 1,400); AID 488859; in the data active = inhibition above about 45%
# Apaf-1 inh conf: Apaf-1 inhibition, single-dose confirmed; shares compounds with Apaf1 inhib; reconstituted apoptosome, caspase-3 DEVD-Rh110 fluorescence; inhibition, % at 20 µM; actives 25% (n = 1,800); AID 504614;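 active = mean inhibition of at least 40% at 20 µM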;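 note: plate controls were DMSO wells for no effect and DEVD-CHO caspase inhibitor control wells for full effect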
# Rh110 interf inh: Rh110 signal interference in Apaf-1 inhibitor counter-screen; 1,800 tested, under 10 active; shares compounds with Apaf1 inhib; Rh110 fluorescence interference, quenched caspase reaction; activation (fluorescence interference), % at 20 µM;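 active = signal rise of 40% or more at 20 µM, treated as a fluorescence artifact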
# Fluor interf inh: counter-screen for Apaf-1 inhibitors: fluorescence interference, dose response. 460 tested, under 10 active. fluorescence interference counterscreen, Apaf-1 assay format. IC50, µM. shares compounds with Apaf1 inhib; call rule not given here
# An asterisk follows results filed as active; x = no result given.
SMILES,MEKK2 mut-MEK5,MEKK2wt PB1 HTS,MEKK3 PB1 HTS,Apaf1 inhib,UBC13 inh,Casp3 UBC13 ctr,UBC13 confirm,Apaf-1 inh conf,Rh110 interf inh,others
COc1cccc(C2CC(c3cccs3)=NN2S(C)(=O)=O)c1OC (centres undefined),-8,55,86,4,-5,x,x,x,x,
COc1cccc(-c2sc3ccc(OC)cc3c2-c2ccc(OCCN(C)C)cc2)c1,x,x,x,75*,84*,0,90*,23,20,
CCn1c(CNc2cccc(C(F)(F)F)c2)n[nH]c1=S,-8,95,96,-16,5,x,x,x,x,
CCN(CC)CCNC(=O)c1ccc(NC(=O)c2cn(-c3ccc(F)cc3)nc2-c2cccc(OC)c2)cc1,51*,222*,108,45*,92*,-2,115*,22,7,
Cc1cccnc1NC(=O)c1nn(C)c2c1CS(=O)(=O)c1ccccc1-2,3,100,105,-7,7,x,x,x,x,
Cc1ncc(CO)c(/C=N/NC(=S)Nc2ccc(Cl)c(Cl)c2)c1O,-1,103,101,-16,51*,-2,28,x,x,
OCCN1CCN(CC/C=C2/c3ccccc3Sc3ccc(Cl)cc32)CC1,x,x,x,43*,74*,4,60*,12,6,
CN(C)CCCN(C(=O)c1ccc(S(=O)(=O)N2CCc3ccccc3C2)cc1)c1nc2ccc(F)cc2s1,71*,252*,116,70*,55*,6,99*,46*,5,Fluor interf inh=>100
COc1cc(CN2CCNC(=O)C2CC(=O)N2CCCN(C(C)=O)CC2)cc(OC)c1 (centres undefined),12,104,105,1,-1,x,x,x,x,
c1ccc2c(C[C@@H]3CNCCN3CC3CCCCC3)cccc2c1,x,x,x,44*,60*,2,58*,8,9,
CC(C)(C)CC(C)(C)c1ccc(OCCOCC[N+](C)(C)Cc2ccccc2)cc1,x,x,x,82*,92*,-3,91*,43*,21,Fluor interf inh=>100
O=C1/C(=C/c2cccnc2)SC(=S)N1N1CCOCC1,-1,101,99,-21,-8,x,x,x,x,
CN(C)CCOc1ccc(-c2c(-c3ccsc3)sc3ccccc23)cc1,x,x,x,71*,78*,0,74*,24,13,
Cc1cc(=O)c2cccc(Br)c2[nH]1,13,102,113,8,-1,x,x,x,x,
C#CCOCCOCCOCCNc1nc(N2CCN(C(=O)[C@H](CC(N)=O)n3cc(C(N)[C@@H](C)CC)nn3)CC2)nc(N2CCN(C(=O)[C@H](CCCCN)n3cc([C@@H](N)CC(N)=O)nn3)CC2)n1 (some centres undefined),x,x,x,6,15,x,x,x,x,
COc1cc(OC)cc(-c2sc3ccc(OC)cc3c2C#CC2(N)CCCCC2)c1,x,x,x,67*,84*,3,77*,23,2,
